From PubChem
T cruzi inh: blocks replication of Trypanosoma cruzi; inhibition, % (no concentration beside the values); T. cruzi beta-gal in NIH3T3, luminescence, 90 h; AID 1885; hit rate 1.4% among 300,000;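 active = mean inhibition across valid replicates above about 55%, limit read from the data; inconclusive = mean below that limit but half or more replicates reach it; inactive = mean below it, under half of replicates reach it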;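 also: signal also drops with host cell toxicity which is not excluded here; 0% = plate median of DMSO wells and 100% = zero luminescence signal; higher percent means less beta-gal luminescence so fewer parasites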
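Read-out: Parasite load inhibition, % | Test system: Mouse NIH/3T3 fibroblasts infected with β-gal-expressing T. cruzi Tulahuen C4 | Amount: 5,000 cells/well | Medium: DMEM, 2% fetal bovine serum | Signal: GalScreen β-gal luminescence, detergent lysis, 60 min | Timing: 3 h attach, ≥90 h co-culture | Also added: Tulahuen C4 trypomastigotes, 5000/well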
PolyA inhibitor: blocks polyadenylation in yeast reporter cells. S. cerevisiae SKY197-pL101 polyadenylation reporter, beta-gal luminescence; efflux-impaired pdr1/pdr3 knockout yeast; score 100 = 6 SD above DMSO. activity score, % at 12 µM. hit rate 0.02% among 300,000;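 active = lowest replicate activity score at least 50, where 100 means six control SD above control mean; inconclusive = lowest score under 50 but half or more replicates reach 50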;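 also: yeast exposed to compound for 9 h at 30 °C; higher score means more reporter readthrough which indicates perturbed polyadenylation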
NALP1 yeast inh: NALP1 inhibition | S. cerevisiae NALP1/ASC/caspase-1 growth, X-gal OD620, 72 h | inhibition, % at 10 µM | hit rate 0.61% among 280,000 | AID 2071; in the data active = inhibition mostly above about 24%, no sharp cut-off; inactive = mostly below about 32%
L major viab: Leishmania major promastigote growth inhibition | Leishmania major promastigotes, resazurin fluorescence viability | inhibition, % at 10 µM | hit rate 9% among 200,000; in the data active = inhibition above about 50%;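 also: promastigotes grown with compound for 44 hours at 28 °C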
Calb FLC: affects C. albicans growth with fluconazole | C. albicans CaCi-2 + fluconazole, Alamar Blue growth, 48 h | growth inhibition, % (no concentration beside the values) | hit rate 0.57% among 300,000 | AID 1979;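 active = growth inhibition above about 58% in most replicates, limit read from the data, passing the limit was not always enough; inconclusive = exactly half the replicates above a set limit; inactive = most replicates below a set limit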;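 also: all wells also contain fluconazole at 8 µg/ml as a sub-toxic cotreatment; 0% = median of DMSO wells and 100% = median of geldanamycin control wells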
NALP3 yeast inh: blocks the NALP3 inflammasome reconstituted in yeast. inhibition, % at 10 µM. Yeast reconstituted NLRP3/ASC/caspase-1, beta-gal luminescence, 24 h. hit rate 0.39% among 330,000. AID 2825;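 active = inhibition of 50% or more; inactive = inhibition below 50%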;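 also: plate controls were induced DMSO wells for no effect and uninduced yeast grown without galactose for full effect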
* marks the source's active call; other numbers are inactive results; ? = inconclusive; / = not tested or not shown. Only a selection was taken, and hits are over-represented in it overall.

SMILES | T cruzi inh | PolyA inhibitor | NALP1 yeast inh | L major viab | Calb FLC | NALP3 yeast inh
CC(=O)[C@H]1[C@@H]2C(=O)N(c3cccc(Cl)c3)C(=O)[C@@H]2[C@H]2c3ccccc3C=CN21 | / | / | 24 | -3 | 10 | 12
Cc1ccc(S(=O)(=O)N(CC(=O)N2CCCCCC2)c2ccccc2)cc1 | 9 | -6 | -13 | 75* | -5 | 3
Oc1c(Br)cc(Br)cc1CNc1cccc2cccnc12 | 10 | 2 | 8 | / | 81* | 19
COCCCN(C(=S)Nc1ccc(OC)cc1)C(C)c1ccncc1 (configuration not stated) | -8 | 1 | -12 | 3 | -5 | 1
COc1ccccc1N(CC(=O)NC1CCCC1)C(=O)c1oc(C(C)(C)C)cc1C | -3 | -2 | 5 | 62* | -8 | 6
O=C(COc1ccc([N+](=O)[O-])cc1)Nc1cc(S(=O)(=O)N2CCCCC2)ccc1N1CCCCC1 | 26 | 7 | / | / | -4 | 20
CCn1c(/C=C2/C(=O)N(C)c3ccccc32)nc2ccccc2c1=O | -2 | 5 | 8 | 31 | -24 | 24
COc1ccc2c3c(cccc13)C(=O)N(O)C2=O | -70 | 31 | 9 | 35 | -9 | /
Cn1c(N)c(C(=O)CSc2n[nH]c(N)n2)c(=O)n(C)c1=O | / | / | / | / | / | -1
CCCCn1c2c(c(=N)c3c1CCC3)CCC2 | / | / | 2 | 100* | / | -2
CCOc1ccccc1N1CCN(C(=O)c2ccc(OCC(=O)N3CCOCC3)c(OC)c2)CC1 | -8 | 0 | 9 | / | 1 | 3
CCOc1ccc(NC(=O)c2ccc(NC(=O)c3cn4c5c(c(N6CCN(C)CC6)c(F)cc5c3=O)OCC4C)cc2)cc1 (configuration not stated) | 19 | 3 | 86* | 93* | 10 | 18
NC(=O)c1ccc(NC(=O)COC(=O)CCCOc2ccccc2)cc1 | / | / | / | / | / | -20
CCCOc1ccc(CNC(=S)N/N=C/c2ccc([N+](=O)[O-])cc2)cc1 | 61* | 16 | 19 | 8 | 13 | 9
Cc1ccccc1OCCNc1cc(N2CCNCC2)ccc1[N+](=O)[O-] | 35 | -3 | -2 | 100* | 42 | 30
CC(C)(CNc1ccc(S(=O)(=O)C(F)(F)F)cc1[N+](=O)[O-])N1CCOCC1 | 55* | 11 | 6 | / | 13 | 10
CC(=O)N(c1cccc(Br)c1)C1C=CS(=O)(=O)C1 (configuration not stated) | -6 | 27 | -1 | -1 | -5 | 33
O=C1CS/C(=N\C(=O)N2c3ccccc3Sc3ccccc32)N1 | 3 | -21 | 31 | 10 | 95* | 41
COc1ccc(N=C2SC(CC(=O)Nc3cccc(Cl)c3)C(=O)N2Cc2ccco2)cc1 (configuration not stated) | 40 | -17 | 27 | 98* | -30 | 6
COC(=O)c1ccc(C)c(NC(=O)C(CCSC)NC(=O)c2cc(OC)c(OC)c(OC)c2)c1 (configuration not stated) | -7 | -5 | 7 | / | -3 | 9
CCn1c(NC(=O)/C=C/c2ccc(F)cc2)nc2ccccc21 | 11 | -20 | -10 | / | -26 | 15
Cc1cc(OCC(=O)NCCCN2CCOCC2)cc(C)c1Cl | 16 | -26 | / | 71* | 0 | 12
CCC(C)N1C(=O)S/C(=C/c2ccc3c(c2)n(C)c(=O)n3C)C1=O (configuration not stated) | 2 | -16 | 46 | 47 | 10 | 9
CN(C)C(CNC(=O)c1cccc(OC(F)F)c1)c1ccco1 (configuration not stated) | -9 | -7 | 27 | 59* | -12 | 4
Cc1[nH]nc2c1C(c1ccc3c(c1)OCO3)C(C#N)=C(N)O2 (configuration not stated) | -26 | 5 | 20 | 35 | 0 | 18
COc1cc(C(=O)Nc2nc(-c3ccc(F)cc3)cs2)ccc1OCC(=O)N1CCOCC1 | 60* | 3 | 38 | 96* | 8 | 11
Fc1ccc(N=Cc2ccc[nH]2)cc1 | 1 | 1 | 16 | / | -4 | 0
CC(=O)Nc1ccc(C(=O)CSc2nccc(=O)[nH]2)cc1 | -10 | 7 | 11 | 44 | -25 | 5
CCCC(C)C(=O)Nc1nc(C)c(-c2csc(Nc3ccccc3OC)n2)s1 (configuration not stated) | -12 | 22 | -10 | 96* | 0 | 7
